Measured values reported in ChEMBL document CHEMBL1212777, “Novel VIM metallo-beta-lactamase variant from clinical isolates of Enterobacteriaceae from Algeria” (2010).
≈ marks a conversion by molar mass, not a printed value.

Key:
Format in all cases: functional
[1] = system: Providencia stuartii; experiment: Antimicrobial activity against Providencia stuartii 6858 strain expressing beta-lactamase VIM-19 by microdilution method
In short: (§1)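 Clinical isolates from intensive care patients. MICs by dilution on Mueller-Hinton agar, inoculum 10^4 CFU per spot, read after growth and interpreted by CA-SFM guidelines. Where the line names an inhibitor, it was held at a fixed level: clavulanic acid 2 μg/ml, tazobactam 4 μg/ml, or EDTA 0.4 mM.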

[2] = system: Escherichia coli; experiment: Antimicrobial activity against Escherichia coli DH5alpha 2878 transformant expressing beta-lactamase VIM-19 by microdilution method in presence of 0.4 mM EDTA
In short: (§2)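 MIC by dilution on Mueller-Hinton agar, inoculum 10^4 CFU per spot, interpreted by CA-SFM guidelines. Inhibitor combinations where tested: clavulanic acid 2 μg/ml, tazobactam 4 μg/ml, EDTA 0.4 mM. Transconjugants came from rifampin-resistant E. coli C600 selected on rifampin 300 μg/ml plus cefotaxime 0.5 μg/ml. Transformants came from electroporation into E. coli DH5α selected on cefotaxime 0.5 μg/ml.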

[3] = system: Klebsiella pneumoniae; experiment: Antimicrobial activity against Klebsiella pneumoniae 2878 strain expressing beta-lactamase VIM-19 by microdilution method; in short: as §1
[4] = system: Klebsiella pneumoniae; experiment: Antimicrobial activity against Klebsiella pneumoniae 6828 strain expressing beta-lactamase VIM-19 by microdilution method; in short: as §1
[5] = system: Escherichia coli; experiment: Antimicrobial activity against Escherichia coli 2603 strain expressing beta-lactamase VIM-19 by microdilution method in presence of 0.4 mM EDTA; in short: as §1
[6] = system: Escherichia coli; experiment: Antimicrobial activity against Escherichia coli DH5alpha 2878 transformant expressing beta-lactamase VIM-19 by microdilution method; in short: as §2
[7] = system: Klebsiella pneumoniae; experiment: Antimicrobial activity against Klebsiella pneumoniae 6828 strain expressing beta-lactamase VIM-19 by microdilution method in presence of 0.4 mM EDTA; in short: as §1
[8] = system: Klebsiella pneumoniae; experiment: Antimicrobial activity against Klebsiella pneumoniae 2878 strain expressing beta-lactamase VIM-19 […] in presence of 0.4 mM EDTA
[9] = system: Escherichia coli; experiment: Antimicrobial activity against Escherichia coli 138 expressing beta-lactamase VIM-19 by microdilution method in presence of 0.4 mM EDTA; in short: as §2
[10] = system: Escherichia coli; experiment: Antimicrobial activity against Escherichia coli C600 2878 transconjugate expressing beta-lactamase VIM-19 by microdilution method in presence of 0.4 mM EDTA
In short: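 Rifampin-resistant E. coli C600 recipient mated with the clinical strain. Transconjugants were selected on agar with rifampin 300 μg/ml plus cefotaxime 0.5 μg/ml. MICs by dilution on Mueller-Hinton agar, inoculum 10^4 CFU per spot, CA-SFM interpretation. Inhibitor at a fixed level: clavulanic acid 2 μg/ml or EDTA 0.4 mM.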

[11] = system: Escherichia coli; experiment: Antimicrobial activity against Escherichia coli 138 expressing beta-lactamase VIM-19 by microdilution method; in short: as §1
[12] = system: Escherichia coli; experiment: Antimicrobial activity against Escherichia coli 2603 strain expressing beta-lactamase VIM-19 by microdilution method; in short: as §1
[13] = system: Escherichia coli; experiment: Antimicrobial activity against Escherichia coli harbouring plasmid BK-CMV expressing beta-lactamase VIM-19 by microdilution method; in short: as §2
[14] = system: Escherichia coli; experiment: Antimicrobial activity against Escherichia coli C600 2878 transconjugate expressing beta-lactamase VIM-19 by microdilution method; in short: as §2
[15] = system: Escherichia coli; experiment: Antimicrobial activity against Escherichia coli DH5alpha harbouring plasmid BK-VIM-19 expressing beta-lactamase VIM-19 by microdilution method; in short: as §2
[16] = system: Escherichia coli; experiment: Antimicrobial activity against Escherichia coli DH5alpha harbouring plasmid BK-VIM-19 expressing beta-lactamase VIM-19 by microdilution method in presence of 0.4 mM EDTA; in short: as §2
[17] = system: Providencia stuartii; experiment: Antimicrobial activity against Providencia stuartii 6858 strain expressing beta-lactamase VIM-19 by microdilution method in presence of 0.4 mM EDTA; in short: as §1
[18] = system: Escherichia coli; experiment: Antimicrobial activity against Escherichia coli harbouring plasmidBK-CMV expressing beta-lactamase VIM-19 […] in presence of 0.4 mM EDTA

Row | Structure (SMILES) | MIC [1] | MIC [2] | MIC [3] | MIC [4] | MIC [5] | MIC [6] | MIC [7] | MIC [8] | MIC [9] | MIC [10] | MIC [11] | MIC [12] | MIC [13] | MIC [14] | MIC [15] | MIC [16] | MIC [17] | MIC [18]
1 | C[C@H]1[C@H](NC(=O)/C(=N\OC(C)(C)C(=O)O)c2csc(N)n2)C(=O)N1S(=O)(=O)O [AZTREONAM] | 2 µg/mL (≈ 4.59 µM) | 16 µg/mL | 16 µg/mL (≈ 36.7 µM) | 8 µg/mL (≈ 18.4 µM) | 64 µg/mL | 16 µg/mL (≈ 36.7 µM) | 8 µg/mL | 16 µg/mL | 128 µg/mL | 4 µg/mL | 128 µg/mL (≈ 294 µM) | 64 µg/mL (≈ 147 µM) |  |  |  |  |  | 
2 | CO[C@@]1(NC(=O)Cc2cccs2)C(=O)N2C(C(=O)O)=C(COC(N)=O)CS[C@@H]21 [CEFOXITIN] | 128 µg/mL (≈ 299 µM) |  | 512 µg/mL (≈ 1200 µM) | 128 µg/mL (≈ 299 µM) |  | 256 µg/mL (≈ 599 µM) |  |  |  |  | 512 µg/mL (≈ 1200 µM) | 512 µg/mL (≈ 1200 µM) | 4 µg/mL (≈ 9.36 µM) | 128 µg/mL (≈ 299 µM) | 128 µg/mL (≈ 299 µM) |  |  | 
3 | C[C@@H](O)[C@H]1C(=O)N2C(C(=O)O)=C(S[C@@H]3CN[C@H](C(=O)Nc4cccc(C(=O)O)c4)C3)[C@H](C)[C@H]12 | 32 µg/mL (≈ 67.3 µM) | < 0.12 µg/mL | 64 µg/mL (≈ 135 µM) | 16 µg/mL (≈ 33.6 µM) | < 0.12 µg/mL | 8 µg/mL (≈ 16.8 µM) | < 0.12 µg/mL | 0.25 µg/mL | 0.25 µg/mL | < 0.12 µg/mL | 32 µg/mL (≈ 67.3 µM) | 16 µg/mL (≈ 33.6 µM) | < 0.12 µg/mL | 1 µg/mL (≈ 2.1 µM) | 4 µg/mL (≈ 8.41 µM) | < 0.12 µg/mL | < 0.12 µg/mL | < 0.12 µg/mL
4 | C[C@@H](O)[C@H]1C(=O)N2C(C(=O)O)=C(S[C@@H]3CN[C@H](C(=O)N(C)C)C3)[C@H](C)[C@H]12 [MEROPENEM] | 8 µg/mL (≈ 20.9 µM) | < 0.12 µg/mL | 32 µg/mL (≈ 83.4 µM) | 4 µg/mL (≈ 10.4 µM) | < 0.12 µg/mL | 8 µg/mL (≈ 20.9 µM) | < 0.12 µg/mL | < 0.12 µg/mL | < 0.12 µg/mL | < 0.12 µg/mL | 16 µg/mL (≈ 41.7 µM) | 8 µg/mL (≈ 20.9 µM) | < 0.12 µg/mL | 1 µg/mL (≈ 2.61 µM) | 8 µg/mL (≈ 20.9 µM) | < 0.12 µg/mL | < 0.12 µg/mL | < 0.12 µg/mL
